The values that follow come from ChEMBL document CHEMBL1155882, “Selective nucleoside triphosphate diphosphohydrolase-2 (NTPDase2) inhibitors: nucleotide mimetics derived from uridine-5'-carboxamide” (J Med Chem, 2008).

As usually defined, the Ki is the equilibrium dissociation constant of an inhibitor or competing ligand from its target. A word on the IC50: it is the concentration at which inhibition is half-maximal. In general, inhibition refers to the drop in the measured response relative to a control, in per cent.

Activity calls are given as the source filed them. The calls are words filed in the database; no cut-off is given here. A value given as a limit tells only on which side of the number the result lay.

Series [1] concerns the target T1, Ectonucleoside triphosphate diphosphohydrolase 8 (Homo sapiens, UniProt Q5MY95).
T1 sequence (Q5MY95 whole entry): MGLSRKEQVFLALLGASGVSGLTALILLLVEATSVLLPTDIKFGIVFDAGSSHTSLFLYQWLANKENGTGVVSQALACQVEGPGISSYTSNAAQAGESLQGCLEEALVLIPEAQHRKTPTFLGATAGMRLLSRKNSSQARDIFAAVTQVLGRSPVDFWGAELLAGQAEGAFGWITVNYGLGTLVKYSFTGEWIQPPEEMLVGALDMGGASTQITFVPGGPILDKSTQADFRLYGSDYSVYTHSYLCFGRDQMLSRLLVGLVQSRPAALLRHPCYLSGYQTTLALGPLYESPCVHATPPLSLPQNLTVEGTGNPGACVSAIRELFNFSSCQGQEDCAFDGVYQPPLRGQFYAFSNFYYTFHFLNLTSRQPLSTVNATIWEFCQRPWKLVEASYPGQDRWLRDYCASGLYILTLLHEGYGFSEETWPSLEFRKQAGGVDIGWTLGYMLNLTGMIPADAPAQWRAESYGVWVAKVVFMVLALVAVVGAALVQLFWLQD
Kind of series: Inhibition of human NTPDase 8 expressed in COS7 cells. The format is cell-based, COS-7. An outline of the steps:
(§1)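 NTPDase2 membranes come from stably transfected HEK 293 cells; NTPDase3 and NTPDase8 are transiently expressed in COS-7 cells as crude protein extracts. Buffer is 140 mM NaCl, 5 mM KCl, 1 mM MgCl2, 2 mM CaCl2, 10 mM HEPES pH 7.4, with 400 μM ATP, 37 °C, 10 min, stopped at 99 °C. Products are read by capillary electrophoresis (UV 210 nm, UMP internal standard).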

Series [2] has as its target T2, P2Y purinoceptor 2 (Homo sapiens, UniProt P41231). The experiment in a line: Antagonist activity at human P2Y2 receptor expressed in human 1321N1 cells assessed as inhibition of UTP-induced intracellular calcium mobilization by FLUOstar plate reader. The format is functional, cell-based. The gist of the method: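 Fura-2 AM-loaded astrocytoma cells expressing human P2Y2 receptor. Compound is tested at 0.1, 0.3, 1, 3, 10, 30 and 100 μM. The read-out is inhibition of UTP-induced intracellular calcium mobilization.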

For another series, the target named is P2Y purinoceptor 6 (Rattus norvegicus, UniProt Q63371). The experiment in a line: Antagonist activity at rat P2Y6 receptor expressed in human 1321N1 cells assessed as inhibition of UDP-induced intracellular calcium mobilization by NOVOstar plate reader. (In general: Calcium assays in cells follow changes in intracellular calcium, usually with a dye or a luminescent sensor.)
Sequence of P2Y purinoceptor 6 (Q63371 whole entry): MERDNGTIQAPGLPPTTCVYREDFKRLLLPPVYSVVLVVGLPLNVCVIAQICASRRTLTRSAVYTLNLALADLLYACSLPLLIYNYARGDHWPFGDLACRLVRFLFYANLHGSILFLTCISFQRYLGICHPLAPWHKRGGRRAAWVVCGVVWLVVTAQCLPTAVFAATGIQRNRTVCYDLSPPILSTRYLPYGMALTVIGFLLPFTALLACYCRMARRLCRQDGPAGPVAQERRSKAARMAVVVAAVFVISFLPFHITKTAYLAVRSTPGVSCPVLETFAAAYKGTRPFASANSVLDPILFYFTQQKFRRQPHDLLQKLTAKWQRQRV

For series [3], the target named is T3, P2Y purinoceptor 4 (Homo sapiens, UniProt P51582). Kind of series: Antagonist activity at human P2Y4 receptor expressed in human 1321N1 cells assessed as inhibition of UTP-induced intracellular calcium mobilization by FLUOstar plate reader. The format is functional, cell-based.
T3 sequence (P51582 whole entry): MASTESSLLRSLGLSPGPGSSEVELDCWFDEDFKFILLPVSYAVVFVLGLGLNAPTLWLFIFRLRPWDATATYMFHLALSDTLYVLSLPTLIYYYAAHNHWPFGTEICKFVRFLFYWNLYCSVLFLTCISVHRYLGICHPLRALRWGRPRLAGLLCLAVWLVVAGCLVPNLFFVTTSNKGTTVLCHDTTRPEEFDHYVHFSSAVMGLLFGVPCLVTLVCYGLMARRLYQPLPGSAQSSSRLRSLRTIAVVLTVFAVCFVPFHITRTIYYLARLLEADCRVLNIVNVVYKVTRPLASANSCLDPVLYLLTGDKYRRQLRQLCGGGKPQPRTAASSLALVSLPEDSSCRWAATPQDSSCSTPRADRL
The nature of series [4]: Inhibition of rat NTPDase 3.
Series [5] addresses T3, P2Y purinoceptor 4. Kind of series: Antagonist activity at human P2Y4 receptor expressed in human 1321N1 cells assessed as inhibition of UTP-induced intracellular calcium mobilization at 100 uM by FLUOstar plate reader. Format: functional, cell-based. The gist of the method: (§2)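 Human 1321N1 astrocytoma cells express human P2Y2 or P2Y4, or rat P2Y6. Cells are loaded with Fura-2 AM and preincubated with compound at 100 μM. Inhibition of agonist-induced intracellular calcium release is read as Fura-2 fluorescence. The agonist is UTP for P2Y2 and P2Y4, and UDP for P2Y6.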

The target in series [6] is P2Y purinoceptor 6 (Rattus norvegicus) (UniProt Q63371). The experiment in a line: Antagonist activity at rat P2Y6 receptor expressed in human 1321N1 cells assessed as inhibition of UDP-induced intracellular calcium mobilization by NOVOstar plate reader.
Sequence of P2Y purinoceptor 6 (Rattus norvegicus) (Q63371 whole entry): as the sequence (Q63371 whole entry) above
Series [7] addresses T2, P2Y purinoceptor 2. The experiment in a line: Antagonist activity at human P2Y2 receptor expressed in human 1321N1 cells assessed as inhibition of UTP and ATP-induced receptor activation at 100 uM relative to UTP. Format: functional, cell-based. Also on record: scale not given: the % may be the effect or the level left. The gist of the method:
as §2

Series [8] addresses T4, Ectonucleoside triphosphate diphosphohydrolase 8 (Homo sapiens) (UniProt Q5MY95).
T4 sequence (whole entry): T1 sequence (Q5MY95 whole entry)
Kind of series: Inhibition of human NTPDase 8 expressed in COS7 cells at 1mM. Format: cell-based. Conditions: COS-7. The gist of the method:
(§3)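 Transiently transfected COS-7 cell protein extract expressing human enzyme. 1 mM test compound with 400 μM ATP in HEPES 10 mM pH 7.4 buffer (NaCl, KCl, 1 mM MgCl2, 2 mM CaCl2), 37 °C for 10 min. Stopped at 99 °C for 5 min. Products measured by capillary electrophoresis, UV 210 nm, with UMP internal standard. Triplicates in two experiments; empty-pcDNA3 membrane control.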

Series [9] in a line: Stability in simulated artificial gastric juice after 24 hrs by LC-MS analysis. The following applies: simulated gi fluid. The format is physicochemical.
The target of series [10] is T5, Ectonucleoside triphosphate diphosphohydrolase 2 (Homo sapiens, UniProt Q9Y5L3).
T5 sequence (Q9Y5L3 whole entry): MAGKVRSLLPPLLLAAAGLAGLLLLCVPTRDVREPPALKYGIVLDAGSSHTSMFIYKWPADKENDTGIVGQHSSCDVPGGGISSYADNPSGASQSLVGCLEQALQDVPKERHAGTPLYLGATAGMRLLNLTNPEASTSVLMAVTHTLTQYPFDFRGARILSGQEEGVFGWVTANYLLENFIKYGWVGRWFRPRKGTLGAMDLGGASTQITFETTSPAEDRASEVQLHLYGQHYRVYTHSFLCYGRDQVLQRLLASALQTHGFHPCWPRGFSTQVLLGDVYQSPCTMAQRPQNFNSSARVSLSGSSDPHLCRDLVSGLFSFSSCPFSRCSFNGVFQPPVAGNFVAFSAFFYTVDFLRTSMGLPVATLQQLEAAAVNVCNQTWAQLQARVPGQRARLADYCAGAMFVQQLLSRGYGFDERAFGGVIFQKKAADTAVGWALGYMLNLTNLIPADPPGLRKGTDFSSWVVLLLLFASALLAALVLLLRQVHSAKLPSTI
Kind of series: Inhibition of human NTPDase 2 expressed in HEK293 cells assessed as residual activity by capillary electrophoresis. Format: cell-based. The gist of the method:
as §1

The target in series [11] is T6, Ectonucleoside triphosphate diphosphohydrolase 1 (Homo sapiens) (UniProt P49961).
T6 sequence (whole entry): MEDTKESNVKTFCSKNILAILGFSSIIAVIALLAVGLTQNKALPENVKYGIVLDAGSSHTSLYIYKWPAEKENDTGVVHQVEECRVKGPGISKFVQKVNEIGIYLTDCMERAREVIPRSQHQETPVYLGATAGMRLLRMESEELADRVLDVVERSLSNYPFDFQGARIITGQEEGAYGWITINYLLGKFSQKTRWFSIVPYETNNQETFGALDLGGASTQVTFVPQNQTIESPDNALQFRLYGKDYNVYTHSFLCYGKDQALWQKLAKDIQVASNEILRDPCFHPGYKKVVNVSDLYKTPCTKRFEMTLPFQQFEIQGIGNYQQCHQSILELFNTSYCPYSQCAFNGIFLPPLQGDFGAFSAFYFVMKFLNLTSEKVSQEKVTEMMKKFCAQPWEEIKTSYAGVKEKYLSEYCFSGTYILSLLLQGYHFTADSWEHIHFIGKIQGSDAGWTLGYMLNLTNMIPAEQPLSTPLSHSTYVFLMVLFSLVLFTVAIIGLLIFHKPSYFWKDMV
The experiment in a line: Inhibition of human NTPDase 1 expressed in COS7 cells at 1mM. Format: cell-based. The following applies: COS-7. An outline of the steps: as §3

For series [12], the target named is P2Y purinoceptor 6 (Rattus norvegicus) (UniProt Q63371). The experiment in a line: Antagonist activity at rat P2Y6 receptor expressed in human 1321N1 cells assessed as inhibition of UDP-induced intracellular calcium mobilization at 100 uM by NOVOstar plate reader. The format is functional, cell-based. An outline of the steps: as §2
For series [13], the target named is T7, Ectonucleoside triphosphate diphosphohydrolase 3 (Homo sapiens) (UniProt O75355).
T7 sequence (whole entry): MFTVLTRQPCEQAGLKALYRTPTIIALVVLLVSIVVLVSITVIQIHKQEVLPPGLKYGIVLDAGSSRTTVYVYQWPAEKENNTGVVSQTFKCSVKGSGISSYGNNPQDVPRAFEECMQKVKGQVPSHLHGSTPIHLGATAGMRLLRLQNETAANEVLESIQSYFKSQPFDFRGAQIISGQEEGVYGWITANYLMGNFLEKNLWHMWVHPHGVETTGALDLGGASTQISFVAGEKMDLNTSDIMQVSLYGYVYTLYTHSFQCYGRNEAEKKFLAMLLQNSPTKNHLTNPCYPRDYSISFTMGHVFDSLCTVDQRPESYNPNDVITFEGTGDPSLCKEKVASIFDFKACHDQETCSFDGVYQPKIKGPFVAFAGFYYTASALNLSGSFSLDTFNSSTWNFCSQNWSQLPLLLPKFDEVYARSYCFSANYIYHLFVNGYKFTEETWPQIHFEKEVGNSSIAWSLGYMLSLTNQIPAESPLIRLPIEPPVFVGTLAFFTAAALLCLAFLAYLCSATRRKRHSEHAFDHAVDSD
Kind of series: Inhibition of human NTPDase 3 expressed in COS7 cells at 1mM. The following applies: COS-7. The format is cell-based. The gist of the method:
as §1

Series [14] deals with T3, P2Y purinoceptor 4. The experiment in a line: Antagonist activity at human P2Y4 receptor expressed in human 1321N1 cells assessed as inhibition of UTP-induced receptor activation at 100 uM relative to UTP. The arrangement: scale not given: the % may be the effect or the level left. The format is functional, cell-based. The gist of the method: as §2
Series [15] in a line: Chemical stability in 0.001 N aqueous sodium hydroxide at pH 11 by LC-MS analysis. Conditions: buffer. The format is physicochemical. An outline of the steps:
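Compound from a 2 mM aqueous stock (20 mM NH4OAc) is diluted 10 μL into 990 μL of 0.001 N NaOH (pH 11). It is incubated 2 or 24 h at 37 °C and analysed by C18 LC–ESI-MS, with detection limit about 0.1 μg/mL.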

The target in series [16] is P2Y purinoceptor 6 (Rattus norvegicus) (UniProt Q63371). The experiment in a line: Antagonist activity at rat P2Y6 receptor expressed in human 1321N1 cells assessed as inhibition of UDP-induced receptor activation at 100 uM relative to UDP. Also on record: scale not given: the % may be the effect or the level left. Format: functional, cell-based. The gist of the method: as §2

Series [17] in a line: Metabolic stability in rat liver microsomes after 24 hrs by LC-MS analysis. The format is ADME, Microsome. Conditions: read-out: Stability. On the technique in general: Liver microsomes are vesicles of endoplasmic reticulum, rich in cytochrome P450 enzymes.
In series [18] the target is T2, P2Y purinoceptor 2. Kind of series: Antagonist activity at human P2Y2 receptor expressed in human 1321N1 cells assessed as inhibition of UTP-induced intracellular calcium mobilization at 100 uM by FLUOstar plate reader. Format: functional, cell-based. The gist of the method:
as §2

T2 sequence (P41231 whole entry): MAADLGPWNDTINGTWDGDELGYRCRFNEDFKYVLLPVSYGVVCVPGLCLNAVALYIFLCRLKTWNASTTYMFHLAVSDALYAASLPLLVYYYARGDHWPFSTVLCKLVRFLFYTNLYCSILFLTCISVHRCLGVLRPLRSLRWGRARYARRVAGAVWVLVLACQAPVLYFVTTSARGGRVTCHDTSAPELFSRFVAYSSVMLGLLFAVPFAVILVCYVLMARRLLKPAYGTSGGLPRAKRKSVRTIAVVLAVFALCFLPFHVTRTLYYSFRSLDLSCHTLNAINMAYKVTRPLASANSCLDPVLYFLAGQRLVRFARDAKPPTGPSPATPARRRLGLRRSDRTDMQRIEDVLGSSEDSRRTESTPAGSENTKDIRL

For the compound `Nc1c(S(=O)(=O)O)cc(Nc2ccc(Nc3nc(Cl)nc(Nc4cccc(S(=O)(=O)O)c4)n3)c(S(=O)(=O)O)c2)c2c1C(=O)c1ccccc1C2=O` [RB 2], the Ki in series [1] was greater than 100 µM. The IC50 at P2Y purinoceptor 2 [2] came to 12 µM; on P2Y purinoceptor 6, 4.34 µM; at P2Y purinoceptor 4 [3], 5.75 µM.

For the compound `Cc1ccc(C(=O)Nc2ccc(S(=O)(=O)O)c3cc(S(=O)(=O)O)cc(S(=O)(=O)O)c23)cc1NC(=O)c1cccc(NC(=O)Nc2cccc(C(=O)Nc3cc(C(=O)Nc4ccc(S(=O)(=O)O)c5cc(S(=O)(=O)O)cc(S(=O)(=O)O)c45)ccc3C)c2)c1` [SURAMIN], the Ki in series [1] was greater than 100 µM; in [4] it was 12.7 µM. In addition, the IC50 at P2Y purinoceptor 2 [2] was determined as 50 µM; in series [6] it was 27 µM. The result at P2Y purinoceptor 4 [5] was inactive.

For `CCOP(=O)(Cc1ccc(NC(=O)CNC(=O)[C@H]2O[C@@H](n3ccc(=O)[nH]c3=O)[C@H](O)[C@@H]2O)cc1)OCC`, the Activity was -21% at P2Y purinoceptor 2 [7], -42% on P2Y purinoceptor 4 [14] and -7% in series [16]. In addition, the inhibition was 0% in series [8]; 4% on P2Y purinoceptor 4 [5]; 50% in series [11]; -10% in series [12]; 0% in series [13]; 22% on P2Y purinoceptor 2 [18]. For the same compound, the Stability entry in series [9] and in series [15] was “Stable” each time. For the same compound, the IC50 in series [10] is 42 µM. The remaining at 24 h in [17] was greater than 95%.

As for `CCOP(=O)(Cc1ccc(NC(=O)CCNC(=O)[C@H]2O[C@@H](n3ccc(=O)[nH]c3=O)[C@H](O)[C@@H]2O)cc1)OCC`, the Activity at P2Y purinoceptor 2 [7] is 14%; in series [9], “Active”; on P2Y purinoceptor 4 [14], -6%; in [15], “Active”; in [16], -5%. Moreover, the inhibition was 0% in [8]; 14% at P2Y purinoceptor 4 [5]; 7% in series [12]; 40% in series [13]; 10% on P2Y purinoceptor 2 [18]. In addition, the remaining at 24 h in series [17] was greater than 95%.
